Results on 7 molecules are retold here after ChEMBL document CHEMBL1772984, “Inhibitor selectivity of a new class of oseltamivir analogs against viral neuraminidase over human neuraminidase enzymes” (Bioorg Med Chem, 2011).

Calls of active or inactive are those of the source. The calls are words filed in the database; no cut-off is given here.

Experiment [1] has as its target T1, Sialidase-3 (Homo sapiens) (UniProt Q9UQ49).
T1 sequence (whole entry): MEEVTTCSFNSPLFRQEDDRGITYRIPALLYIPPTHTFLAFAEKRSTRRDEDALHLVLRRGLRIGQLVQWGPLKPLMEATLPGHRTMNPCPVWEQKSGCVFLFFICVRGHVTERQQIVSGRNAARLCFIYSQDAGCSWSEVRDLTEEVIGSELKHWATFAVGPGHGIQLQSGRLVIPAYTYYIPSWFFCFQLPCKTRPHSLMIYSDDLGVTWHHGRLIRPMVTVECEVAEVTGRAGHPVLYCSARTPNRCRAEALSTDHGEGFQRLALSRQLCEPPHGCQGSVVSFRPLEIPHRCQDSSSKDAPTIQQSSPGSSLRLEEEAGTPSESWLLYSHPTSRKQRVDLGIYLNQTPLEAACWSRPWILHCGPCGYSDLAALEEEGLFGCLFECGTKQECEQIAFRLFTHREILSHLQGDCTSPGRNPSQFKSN
As to the kind of experiment: (§1) Inhibition of human NEU3 using 4MU-NA as substrate after 1 hr by fluorescence assay. Put shortly:
(§2)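 Recombinant human NEU3 was used as an N-terminal MBP fusion, expressed in E. coli. Enzyme (0.1 mg/mL before mixing) was preincubated with inhibitor (eight serial-dilution concentrations, five replicates) for 30 min at 37 °C. 4MU-NA was then added from a 1 mM stock in 0.1 M sodium acetate pH 5.0 and incubated 1 h.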

A further experiment deals with T2, Sialidase-3 (Homo sapiens, UniProt Q9UQ49).
T2 sequence (Q9UQ49 whole entry): T1 sequence (whole entry)
The experiment is described as §1. Put shortly: as §2

Experiment [2] deals with T3, Sialidase-4 (Homo sapiens) (UniProt Q8WWR8).
T3 sequence (whole entry): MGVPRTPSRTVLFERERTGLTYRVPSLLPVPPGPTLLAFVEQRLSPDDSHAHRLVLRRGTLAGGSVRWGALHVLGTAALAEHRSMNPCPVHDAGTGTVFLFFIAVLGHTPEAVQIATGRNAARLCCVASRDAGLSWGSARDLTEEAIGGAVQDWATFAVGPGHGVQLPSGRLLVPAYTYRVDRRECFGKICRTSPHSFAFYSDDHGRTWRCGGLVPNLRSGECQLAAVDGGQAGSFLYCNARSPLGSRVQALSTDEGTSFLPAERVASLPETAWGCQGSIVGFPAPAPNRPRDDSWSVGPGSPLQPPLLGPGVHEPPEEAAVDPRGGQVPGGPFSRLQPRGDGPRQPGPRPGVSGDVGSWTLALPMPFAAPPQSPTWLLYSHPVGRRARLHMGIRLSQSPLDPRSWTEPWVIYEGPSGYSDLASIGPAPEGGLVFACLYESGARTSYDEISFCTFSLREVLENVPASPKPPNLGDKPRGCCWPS
Put plainly: (§3) Inhibition of human NEU4 using 4MU-NA as substrate after 1 hr by fluorescence assay. In short, it runs like this: (§4)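 Recombinant human NEU4 was used as a GST fusion, expressed in E. coli BL21(DE3) pLysS and glutathione-agarose purified. Enzyme (0.1 mg/mL before mixing) was preincubated 30 min at 37 °C with inhibitor (eight serial-dilution concentrations, five replicates). 4MU-NA was added from a 1 mM stock in 0.1 M sodium acetate pH 4.5 for 1 h.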

The next experiment concerns the target T4, Sialidase-4 (Homo sapiens, UniProt Q8WWR8).
T4 sequence (Q8WWR8 whole entry): T3 sequence (whole entry)
The description is as §3. Put shortly: as §4

Experiment [3] is described as follows: Inhibition of viral Neuraminidase.

The IC50 is the concentration that gives 50% inhibition. Higher therefore signals weaker potency in that assay. As to `CCC(CC)O[C@@H]1CC(C(=O)O)=C[C@H](n2cc(C(C)(C)O)nn2)[C@H]1NC(C)=O`, the inhibition result in experiment [1] and in experiment [2] was “inactive” each time. Moreover, the IC50 against Sialidase-3 and on Sialidase-4 was above 1000 µM in each case.
`CCC(CC)O[C@@H]1CC(C(=O)O)=C[C@H](n2cc(CCc3ccccc3)nn2)[C@H]1NC(C)=O`: the inhibition result in experiment [1] and in experiment [2] was “inactive” throughout.
As to `CCC(CC)O[C@@H]1CC(C(=O)O)=C[C@H](N)[C@H]1NC(C)=O`, the IC50 on Sialidase-3 and on Sialidase-4 was above 1000 µM throughout.
As for `CC(=O)N[C@H]1[C@H]([C@H](O)[C@H](O)CO)OC(C(=O)O)=C[C@@H]1O` [NEU5AC2EN], at Sialidase-3, half-maximal inhibition (IC50) was put at 30 µM.
On to `CCC(CC)O[C@@H]1CC(C(=O)O)=C[C@H](n2cc([C@]3(O)CC[C@H]4[C@@H]5CCc6cc(O)ccc6[C@H]5CC[C@@]43C)nn2)[C@H]1NC(C)=O`, for which the IC50 was determined as 350 µM on Sialidase-3 and 800 µM against Sialidase-4.
Consider `CCC(CC)O[C@@H]1CC(C(=O)O)C=C(n2cc(C(C)(C)O)nn2)[C@H]1NC(C)=O` (some centres undefined), for which the inhibition result in experiment [2] was “inactive”. The molecule further returned an IC50 against Sialidase-4 above 1000 µM.
For orientation: Ki means the dissociation constant of the complex between target and ligand, obtained from inhibition or displacement. A low value points to higher affinity. In the case of `CCC(CC)O[C@@H]1CC(C(=O)O)=C[C@H](n2cc(C(O)CC)nn2)[C@H]1NC(C)=O` (some centres undefined), the Ki in experiment [3] amounted to 0.072 µM. This counts as double-digit nanomolar.
